From PubChem BioAssay
The source made the active and inactive calls.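 Rule for the calls, unless noted: active = viability at or under a set limit in both replicates, limit being median viability minus 3 SD (cut at about 48% in these data, passing the limit was not always enough); inconclusive = at or under the limit in just one replicate; inactive = at or above the limit in both replicates.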

Columns and labels:
[1] = SK-BR-3 cell growth inhibitors, pilot screen, 24 h, human (AID 572;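 active = viability at or below 10% of carrier control in both of two separate runs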;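 note: compound exposure lasted between 18 and 24 h rather than exactly 24 h; 100% = carrier-treated control wells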); settings: SK-BR-3 viability, CellTiter-Glo luminescence, at 10 µM, stronger effect = lower value
[2] = HUVEC growth inhibition – cell-based, human, primary screen (AID 575;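 active = viability at or below 30% in both replicate assays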;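 note: 100% = median of untreated cell wells with 0.1% DMSO on each plate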); settings: HUVEC proliferation, CellTiter-Glo luminescence, 72 h; at 10 µM; stronger effect = lower value
In short: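 Timing: 72 h treatment at 37 °C; material: HUVEC primary cells; technique: CellTiter-Glo luminescence measuring cellular ATP; controls: vehicle and MePR control wells; measure: percent of median DMSO-control luminescence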

[3] = growth inhibitors of H69AR lung tumor, primary screen, human, duplicate replicates (AID 580); settings: H69AR lung tumor cells viability, ATP luminescence, 72 h; at 10 µM; stronger effect = lower value;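 note: 100% = mean luminescence of untreated wells and 0% = no signal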
[4] = reversal of MRP1-mediated doxorubicin resistance, pilot screen, H69AR cells, doxorubicin co-treatment (AID 601;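 active = viability loss from added drug above about 55%, and viability with drug at most 40%, in both replicates, limit read from the data, passing the limit was not always enough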); settings: CellTiter-Glo, 72 h, at 10 µM; for differential viability (reversal): stronger effect = higher value
[5] = 384-well plate pilot, post-Golgi transport modulator project, inhibition of yeast transport mutant growth (AID 636; in the data active = inhibition above about 31%); settings: absorbance 615 nm, about 18 h, stronger effect = higher value
[6] = growth suppression of yeast trafficking mutant, preliminary HTS, modulators of trafficking downstream of Golgi apparatus project, 1536-format plate, OD 615 nm (AID 637; in the data active = inhibition above about 30%); settings: yeast transport mutant growth, absorbance 615 nm, 18 h; stronger effect = higher value
[7] = H69AR cells + 2 uM doxorubicin, measured here: viability with 2 uM doxorubicin, stronger effect = lower value
[8] = H69AR cells, compound alone cytotoxicity

Compound | viability [1] | viability [2] | viability [3] | differential viability (reversal) ([4]; H69AR cells + 2 uM doxorubicin) | viability [4, 7] [%] | viability [4, 8] [%] | inhibition [5] | inhibition [6]
Cc1nc2scc(-c3ccco3)c2c(=O)n1/N=C/N(C)C | 87% (inactive) | 76.1% (inactive) | 95.3% (inactive) | 2.7% (inactive) | 92.6 | 95.3 | -4.86% (inactive) | -4.73% (inactive)
Cc1cccc(-n2ncc3c(NCc4cccs4)ncnc32)c1 | 64% (inactive) | 61.8% (inactive) | 66.1% (inactive) | -22.8% (inactive) | 88.9 | 66.1 | 26.2% (inactive) | 0.36% (inactive)
COc1ccccc1N(CC(=O)NC1CCCC1)C(=O)c1csnn1 | 97% (inactive) | 89.7% (inactive) | 90% (inactive) | 32.5% (inactive) | 57.5 | 90 | -1.47% (inactive) | -8.36% (inactive)
c1ccc2oc(SCc3cn4ccccc4n3)nc2c1 | 91% (inactive) | 93.3% (inactive) | 95% (inactive) | 9.37% (inactive) | 85.6 | 95 | -1.43% (inactive) | -1.48% (inactive)
COc1ccc(CCN(C)CCCC(C#N)(c2cc(OC)c(OC)c(OC)c2)C(C)C)cc1OC (stereo unspecified) | 85% (inactive) | 64.6% (inactive) | 95.6% (inactive) | -5.51% (inactive) | 101 | 95.6 | 5.71% (inactive) | -1.17% (inactive)
CCCCNC(=O)OCCNC(=O)NC | 98% (inactive) | 95.9% (inactive) | 98.1% (inactive) | 7.46% (inactive) | 90.7 | 98.1 | -4.05% (inactive) | -5.45% (inactive)
Cn1cc(C(=O)NC2CCCCCCC2)c(=O)c2cc(S(=O)(=O)N3CCCC3)ccc21 | 76.5% (inactive) | 79.8% (inactive) | 90.9% (inactive) | 0.325% (inactive) | 90.6 | 90.9 | -5.95% (inactive) | -4.67% (inactive)
CCN(CC)S(=O)(=O)c1cccc(-c2nnc(SCCOc3ccccc3C)o2)c1 | 75% (inactive) | 89% (inactive) | 87.9% (inactive) | 18.7% (inactive) | 69.3 | 87.9 | -2.6% (inactive) | 8.36% (inactive)
O=C(O)c1ccc(S(=O)(=O)Cc2ccccc2)cc1 | 95% (inactive) | 102% (inactive) | 87.3% (inactive) | -7.88% (inactive) | 95.2 | 87.3 | -3.29% (inactive) | 1.45% (inactive)
CC(=O)Nc1ccc(NC(=O)Cn2cnc3c(cnn3C(C)(C)C)c2=O)cc1 | 101% (inactive) | 87.9% (inactive) | 98.9% (inactive) | 13.8% (inactive) | 85.1 | 98.9 | -5.47% (inactive) | 3.27% (inactive)
CCOC(=O)c1sc2cccc(F)c2c1N | 105% (inactive) | 80.8% (inactive) | 88.1% (inactive) | 5.58% (inactive) | 82.5 | 88.1 | -5.45% (inactive) | 6.07% (inactive)
CCOc1cc(C(=O)Nc2c3c(nn2C(C)(C)C)CS(=O)C3)cc(OCC)c1OCC (stereo unspecified) | 103% (inactive) | 96.7% (inactive) | 101% (inactive) | 7.14% (inactive) | 93.7 | 101 | -1.04% (inactive) | -7.54% (inactive)
COc1cc(NC(=O)c2cccs2)cc(OC)c1 | 72% (inactive) | 95.4% (inactive) | 97.7% (inactive) | 13.6% (inactive) | 84 | 97.7 | -2.97% (inactive) | -8.18% (inactive)
COc1nc(C)ccc1-c1noc(-c2ccncc2)n1 | 101% (inactive) | 86.5% (inactive) | 95.1% (inactive) | 11.4% (inactive) | 83.6 | 95.1 | -8.22% (inactive) | 1.45% (inactive)
CCCCNC(=O)CSc1nc2ccc(N3CCOCC3)cc2c(=O)n1CCc1ccccc1 | 95.5% (inactive) | 70.1% (inactive) | 69.3% (inactive) | 18.1% (inactive) | 51.3 | 69.3 | -7.16% (inactive) | 4.13% (inactive)
CCc1nn(CC(=O)N2CCN(Cc3ccc4c(c3)OCO4)CC2)c(=O)c2cc3occc3n12 | 87% (inactive) | 100% (inactive) | 91.8% (inactive) | -2.36% (inactive) | 94.2 | 91.8 | 0.14% (inactive) | -4.55% (inactive)
Nc1nc2ccc(OC(F)(F)F)cc2s1 | 88% (inactive) | 76.5% (inactive) | 71.9% (inactive) | -19.7% (inactive) | 91.6 | 71.9 | -0.13% (inactive) | 0.33% (inactive)
Cc1sc2nc3n(c(=O)c2c1C)NC(=O)CC3 | 104% (inactive) | 86.3% (inactive) | 94% (inactive) | 5.63% (inactive) | 88.4 | 94 | -4.79% (inactive) | 1.82% (inactive)
CN1C(=O)c2oc3ccccc3c(=O)c2C1c1ccccn1 (stereo unspecified) | 105% (inactive) | 87% (inactive) | 106% (inactive) | 11% (inactive) | 94.8 | 106 | -6.58% (inactive) | -1.09% (inactive)

Compound | viability [1] | viability [2] | viability [3] | differential viability (reversal) ([4]; H69AR cells + 2 uM doxorubicin) | viability [4, 7] [%] | viability [4, 8] [%] | inhibition [5] | inhibition [6]
COc1cc(C(=O)OC(C)CN2CCCC2)cc(OC)c1OC (stereo unspecified) | 99% (inactive) | 98.1% (inactive) | 108% (inactive) | 11.5% (inactive) | 97 | 108 | -3.65% (inactive) | 0.55% (inactive)
CS(=O)(=O)NCC(c1cccnc1)N1CCN(c2ccc(F)cc2)CC1 (stereo unspecified) | 107% (inactive) | 113% (inactive) | 92.2% (inactive) | 0.865% (inactive) | 91.3 | 92.2 | -1.89% (inactive) | -3.45% (inactive)
O=C1NC(=O)C(c2ccccc2)(c2ccccc2)N1 | 111% (inactive) | 75.6% (inactive) | 98% (inactive) | 7.3% (inactive) | 90.7 | 98 | 2.86% (inactive) | -1% (inactive)
O=C(COC(=O)c1cnccn1)Nc1ccc2c(c1)OCO2 | 130% (inactive) | 82% (inactive) | 91.6% (inactive) | 2.88% (inactive) | 88.7 | 91.6 | 0.65% (inactive) | 2.46% (inactive)
c1ccc2c(NC3CCCC3)nnc(NC3CCCC3)c2c1 | 60% (inactive) | 83.1% (inactive) | 91.4% (inactive) | 1.81% (inactive) | 89.6 | 91.4 | -0.92% (inactive) | -7.46% (inactive)
Cc1c(C(=O)NCc2ccccn2)sc2nc(-c3ccc(F)cc3)cn12 | 119% (inactive) | 89.4% (inactive) | 95.4% (inactive) | 13.1% (inactive) | 82.3 | 95.4 | -3.12% (inactive) | 3.77% (inactive)
CC(C)Oc1ccc2c(=O)c(-c3ccccc3)coc2c1 | 121% (inactive) | 87% (inactive) | 89.7% (inactive) | 6.81% (inactive) | 82.8 | 89.7 | -1.04% (inactive) | -0.17% (inactive)
CN1CCN(C(=O)NC2CCCN2S(=O)(=O)c2ccc(Cl)cc2)CC1 (stereo unspecified) | 100% (inactive) | 96.4% (inactive) | 88.9% (inactive) | -0.73% (inactive) | 89.6 | 88.9 | -1.1% (inactive) | -4.68% (inactive)
CCOC(=O)C(C)C1(O)c2ccccc2-c2ncccc21 (stereo unspecified) | 91% (inactive) | 98.6% (inactive) | 102% (inactive) | 13% (inactive) | 88.6 | 102 | -5.81% (inactive) | 1.27% (inactive)
CCCCOC(=O)c1cccc(NC(=O)CC)c1 | 113% (inactive) | 91.1% (inactive) | 89.6% (inactive) | 1.34% (inactive) | 88.3 | 89.6 | 5.71% (inactive) | 13.4% (inactive)
O=C(NC(C(=O)c1ccccc1)N1CCOCC1)c1cccs1 (stereo unspecified) | 87% (inactive) | 100% (inactive) | 96% (inactive) | 15% (inactive) | 81 | 96 | -1.22% (inactive) | -4.36% (inactive)
CC(C)(C)NCC(O)COc1cccc2c1C[C@H](O)[C@H](O)C2 (stereo partly specified) | 82% (inactive) | 85.3% (inactive) | 97.1% (inactive) | 4.26% (inactive) | 92.8 | 97.1 | 2.86% (inactive) | 1.83% (inactive)
OC[C@H]1O[C@@H](n2cnc3c(NC4CCCC4)ncnc32)[C@H](O)[C@@H]1O | 113% (inactive) | 57.6% (inactive) | 74.9% (inactive) | -18.2% (inactive) | 93 | 74.9 | 0.52% (inactive) | -5% (inactive)
CCC1CCCCN1C(=O)C1CC(c2cc(Cl)c(OC)cc2OC)=NO1 (stereo unspecified) | 86% (inactive) | 89.7% (inactive) | 96.6% (inactive) | -4.29% (inactive) | 101 | 96.6 | -2.86% (inactive) | -3.77% (inactive)
Cc1cc2ccccc2c(=O)n1CC(=O)N(C)c1ccc(F)cc1 | 102% (inactive) | 84.2% (inactive) | 102% (inactive) | 2.95% (inactive) | 98.9 | 102 | -2.3% (inactive) | -2.73% (inactive)
COc1ccc(NC(=O)CSc2nc3c(c(=O)n2-c2ccc(F)cc2)SCC3)c(OC)c1 | 89% (inactive) | 91.1% (inactive) | 90.7% (inactive) | 13.1% (inactive) | 77.5 | 90.7 | -6.71% (inactive) | 3.87% (inactive)
CCOC(=O)C1CCCN(C(=O)Cc2ccc(OC)c(OC)c2)C1 (stereo unspecified) | 81% (inactive) | 99.5% (inactive) | 94.5% (inactive) | 2.69% (inactive) | 91.8 | 94.5 | -6.85% (inactive) | 1.09% (inactive)
CCOC(=O)C1(CC)NC(c2cccc(F)c2)C2C(=O)N(CC)C(=O)C21 (stereo unspecified) | 104% (inactive) | 96.1% (inactive) | 97.6% (inactive) | 5.01% (inactive) | 92.6 | 97.6 | -3.29% (inactive) | 3.06% (inactive)
